The source of these data is ChEMBL document CHEMBL1123098, “Activity of platinum(II) intercalating agents against murine leukemia L1210” (J Med Chem, 1985).

A word on the IC50: it is the concentration that inhibits the measured activity by half. A low value points to greater potency.

One experiment has as its system L1210. Description: Growth inhibition of L1210 murine leukemia cells determined in culture. Type of experiment: functional, cell-based, Mus musculus. The method, boiled down: (§1)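 L1210 cells were grown in Minimum Essential Medium with 15% fetal calf serum, 2 mM glutamine and gentamycin, at 37 °C without agitation under 5% O2-10% CO2. Drug was diluted in sterile water and added to 5 × 10^4 cells/mL, with water-only controls. Exposure was continuous for 48 h, or in some cases a 2-h pulse followed by 48-h incubation. Cells were Coulter-counted and growth as % of control was plotted against concentration. IC50 is the mean of at least two determinations.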
As for “(4-methylThiophenolato)(2,2':6',2''-terpyridine)platinum (II) Chloride Dihydrate”, the 50% inhibitory concentration (IC50) was determined as 12 µM.

“(1-Thionaphthalato) (2,2':6',2''-terpyridine)platinum (II) dichloride Dihydrate” gave an IC50 of 5 µM. “(Ethylenediamine)3,4,7,8-tetramethyl-1,10-phenanthroline)platinum (II) dichloride Dihydrate Dihydrate” registered a concentration for half-maximal inhibition (IC50) of 0.7 µM. Still for that read-out and setting: the value for “(1,4-Diaminebutane) ([2,2']Bipyridinyl)platinum (II) dichloride” was above 500 µM; that for “(4-methyloxyThiophenolato)(2,2':6',2''-terpyridine)platinum (II) Chloride Trihydrate” was 9 µM; that for “(2-methyloxyThiophenolato)(2,2':6',2''-terpyridine)platinum (II) Chloride Trihydrate” was 10 µM. The same measure, in the same setting: the value for DICHLORODIPHENYLPLATINUM TRIHYDRATE was 23 µM.

As for “(1,3-Diamino-2-hydroxypropane)(3,4,7,8-tetramethyl-1,10-phenanthroline)platinum (II) dichloride Dihydrate”, half-maximal inhibition (IC50) required 5 µM. Against the preceding substance, the IC50 is about 4.6-fold lower. On the same count and under the same terms, the value for “(1,3-Diaminopropane)(1,10-phenanthroline)-platinum (II) dichloride Dihydrate” was 14 µM. Still for that read-out and setting: the value for “(Ethylenediamine) ([2,2']Bipyridinyl)platinum (II) dichloride Dihydrate” was 33 µM. On the same count and under the same terms, the value for “(1,4-Diamino-butane)(3,4,7,8-tetramethyl-1,10-phenanthroline)platinum (II) dichloride” was 50 µM. The substance “(4-BromoThiophenolato)(2,2':6',2''-terpyridine)platinum (II) Chloride Dihydrate” yielded an IC50 of 9 µM. Still for that read-out and setting: the value for “(1,3-Diaminepropane) ([2,2']Bipyridinyl)platinum (II) dichloride Pentahydrate” was 9 µM. The same measure, in the same setting: the value for “(4-AmmonioThiophenolato)(2,2':6',2''-terpyridine)platinum (II) dichloride Dihydrate” was 32 µM. The same measure, in the same setting: the value for “(2,2':6',2''-terpyridine)platinum (II) dichloride Trihydrate” was 450 µM; that for “(4-ChloroThiophenolato)(2,2':6',2''-terpyridine)platinum (II)DiChloro Trihydrate” was 9 µM. Regarding “(Ethylenediamine)(1,10-phenanthroline)-platinum (II) dichloride Dihydrate”, half-maximal inhibition (IC50) required 2 µM. Same read-out and setting: the value for “(1,3-Diaminopropane)(1,10-phenanthroline)-platinum (II) dichloride Monohydrate” was 1 µM. Same read-out and setting: the value for “(1,3-Diamine-2-hydroxypropane) ([2,2']Bipyridinyl)platinum (II) dichloride” was 43 µM; that for “(1,4-Diaminobutane)(1,10-phenanthroline)-platinum (II) dichloride Monohydrate” was 110 µM.

The test system of another experiment is L1210. Put plainly: Growth inhibition of L1210 leukemia was determined in culture. Format: functional, cell-based, Mus musculus. Summed up:
as §1
For “(Thiophenolato)(2,2':6',2''-terpyridine)platinum (II) Chloride Monohydrate”, the IC50 amounted to 6 µM. This counts as single-digit micromolar.
